Measurements as given in ChEMBL document CHEMBL4680120, “Novel anti-Alzheimer phenol-lipoyl hybrids: Synthesis, physico-chemical characterization, and biological evaluation” (Eur J Med Chem, 2020).
Calls of active or inactive are those of the source. The calls are words filed in the database; no cut-off is given here.

Legend:
Erythrocyte [1] = assay: Cytoprotective activity against H2O2-induced oxidative damage in human RBC assessed as restoration of antioxidant activity measured after 72 hrs by TAC assay; type: functional, cell-based
SH-SY5Y [2] = assay: Neuroprotective activity against amyloid beta (1 to 42)-induced apoptosis in human SH-SY5Y cells assessed as late apoptotic cells at IC50 measured after 48 hrs by Annexin-V/Propidium iodide staining based flow cytometry (reference value: 33.72%); type: functional
SH-SY5Y [3] = assay: Neuroprotective activity against amyloid beta (1 to 42)-induced apoptosis in human SH-SY5Y cells assessed as decrease in DNA fragmentation at IC50 measured after 48 hrs by Hoechst 33258 staining based fluorescence microscopic assay; type: functional, cell-based
Outline: (§1)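 Differentiated SH-SY5Y cells, 4×10^4 per well, exposed 48 h to Aβ1-42 (20 μM) with or without hybrid. Fixed in 4% paraformaldehyde for 30 min, stained with Hoechst 33258 for 15 min. Nuclear chromatin condensation and DNA fragmentation scored by fluorescence microscopy at ×200.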

SH-SY5Y [4] = assay: Neuroprotective activity against amyloid beta (1 to 42)-induced apoptosis in human SH-SY5Y cells assessed as early apoptotic cells at IC50 measured after 48 hrs by Annexin-V/Propidium iodide staining based flow cytometry (reference value: 0.74%); type: functional
SH-SY5Y [5] = assay: Neuroprotective activity against amyloid beta (1 to 42)-induced apoptosis in human SH-SY5Y cells assessed as decrease in DNA condensation at IC50 measured after 48 hrs by Hoechst 33258 staining based fluorescence microscopic assay; type: functional, cell-based; outline: as §1
[6] = Stability in simulated gastric fluid at pH 1.2 assessed as relative difference measured after 30 mins in presence of pepsin by HPLC analysis; type: ADME; settings: isolated protein, pH 1.2, 0.5 h
Outline: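 Incubation in simulated gastric fluid (pH 1.2, pepsin) or simulated intestinal fluid (pH 6.8, pancreatin). Aliquots deproteinized with ice-cold acetonitrile, centrifuged at 4°C and 12000 rpm for 10 min, filtered, analyzed by HPLC. RD% = (Ci − Cf)/Ci × 100. Stable if RD < 5%. Means of three experiments.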

SH-SY5Y [7] = assay: Neuroprotective activity against amyloid beta (1 to 42)-induced toxicity in human SH-SY5Y cells assessed as decrease in MAPT mRNA expression at IC50 measured after 48 hrs by SYBR green dye based RT-qPCR analysis; type: functional, cell-based
Outline: (§2)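 Differentiated SH-SY5Y cells in 6-well plates treated 48 h with Aβ1-42 (20 μM) with or without hybrid. mRNA of AD-related genes measured by RT-qPCR, normalized to β-actin. Expressed as fold change versus untreated cells. Triplicate experiments.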

[8] = Half life in human plasma by HPLC analysis; type: ADME, cell-free
Outline: (§3)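 Compound stock added to human plasma pre-warmed to 37°C and diluted with 0.02 M phosphate buffer (pH 7.4) to 80% plasma. 100 μL samples taken over time, quenched with 200 μL cold acetonitrile, centrifuged, and supernatant analyzed by HPLC. t½ and kobs are means of three experiments.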

SH-SY5Y [9] = assay: Neuroprotective activity against amyloid beta (1 to 42)-induced toxicity in human SH-SY5Y cells assessed as decrease in […] mRNA expression at IC50 measured after 48 hrs by SYBR green dye based RT-qPCR analysis; type: functional, cell-based; outline: as §2
SH-SY5Y [10] = assay: Neuroprotective activity against amyloid beta (1 to 42)-induced toxicity in human SH-SY5Y cells assessed as decrease in PSENEN mRNA expression at IC50 measured after 48 hrs by SYBR green dye based RT-qPCR analysis; type: functional, cell-based; outline: as §2
SH-SY5Y [11] = assay: Neuroprotective activity against amyloid beta (1 to 42)-induced toxicity in human SH-SY5Y cells assessed as decrease in BACE1 mRNA expression at IC50 measured after 48 hrs by SYBR green dye based RT-qPCR analysis; type: functional, cell-based; outline: as §2
SH-SY5Y [12] = assay: Neuroprotective activity against amyloid beta (1 to 42)-induced toxicity in human SH-SY5Y cells assessed as decrease in BDNF mRNA expression at IC50 measured after 48 hrs by SYBR green dye based RT-qPCR analysis; type: functional, cell-based; outline: as §2
SH-SY5Y [13] = assay: Neuroprotective activity against amyloid beta (1 to 42)-induced toxicity in human SH-SY5Y cells assessed as decrease in APH1alpha mRNA expression at IC50 measured after 48 hrs by SYBR green dye based RT-qPCR analysis; type: functional, cell-based; outline: as §2
SH-SY5Y [14] = assay: Neuroprotective activity against amyloid beta (1 to 42)-induced toxicity in human SH-SY5Y cells assessed as decrease in APOE mRNA expression at IC50 measured after 48 hrs by SYBR green dye based RT-qPCR analysis; type: functional, cell-based; outline: as §2
SH-SY5Y [15] = assay: Neuroprotective activity against amyloid beta (1 to 42)-induced toxicity in human SH-SY5Y cells assessed as increase in cell viability at 1 to 250 mg/l measured after 48 hrs by LDH release assay; type: functional, cell-based; settings: dose 1-250 mg/L
Outline: (§4)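 SH-SY5Y cells grown in DMEM/F12 with 10% FBS and differentiated with retinoic acid (10 μM), seeded at 1×10^4 per well and cultured 24 h. Cells were given hybrids at 1–250 mg/L with or without Aβ1-42 (20 μM) for 48 h. MTT (5 mg/mL) added for 4 h at 37°C, DMSO solubilization, read at 570/630 nm. LDH read at 450 nm. Five independent experiments.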

Erythrocyte [16] = assay: Cytoprotective activity against H2O2-induced oxidative damage in human RBC assessed as recovery of H2O2-induced cell death at 50 to 100 uM measured after 72 hrs by MTT assay relative to control; type: functional; settings: dose 50-100 µM
Erythrocyte [17] = assay: Cytoprotective activity against H2O2-induced oxidative damage in human RBC assessed as recovery of H2O2-induced cell death at 50 to 100 uM measured after 72 hrs by LDH release assay relative to control; type: functional; settings: dose 50-100 µM
Outline: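 Heparinised human whole blood cultured in phytohemagglutinin-containing chromosome medium and co-incubated with hybrids and H2O2 at 37C for 72 h. LDH released into the culture medium was measured with a commercial kit. Triton X-100 served as positive control, with untreated cultures as reference. Cytoprotection was expressed as viability relative to control.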

Erythrocyte [18] = assay: Cytoprotective activity against H2O2-induced oxidative damage in human RBC assessed as increase in cell viability measured after 72 hrs by MTT assay; type: functional, cell-based
SH-SY5Y [19] = assay: Cytotoxicity against human SH-SY5Y cells assessed as reduction in cell viability at 1 to 250 mg/l measured after 48 hrs by MTT assay; type: cell-based; settings: dose 1-250 mg/L; outline: as §4
SH-SY5Y [20] = assay: Neuroprotective activity against amyloid beta (1 to 42)-induced apoptosis in human SH-SY5Y cells assessed as necrotic cells at IC50 measured after 48 hrs by Annexin-V/Propidium iodide staining based flow cytometry (reference value: 6.99%); type: functional
Erythrocyte [21] = assay: Antioxidant activity in human RBC assessed as increase in total antioxidant capacity level up to 400 ug/ml measured after 72 hrs relative to control; type: functional; settings: dose microg/ml <=400
Erythrocyte [22] = assay: Cytoprotective activity against H2O2-induced oxidative damage in human RBC assessed as increase in cell viability measured after 72 hrs by LDH release assay; type: functional, cell-based
Outline: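 Heparinized whole blood cultured with phytohemagglutinin. Cells were co-incubated with 50 or 100 μM hybrid and H2O2 (25 μM). Viability was read by MTT: lymphocytes at 2×10^5 per well, MTT 4 h at 37°C, formazan dissolved in DMSO, absorbance 570 nm. LDH release was measured on 100 μL medium with a commercial kit. Results are relative to untreated control.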

[23] = Stability in human plasma assessed as observed rate constant by HPLC analysis; type: ADME, cell-free; outline: as §3

| Structure (SMILES) | Activity (Erythrocyte [1]) | Activity (SH-SY5Y [2]) | Activity (SH-SY5Y [3]) | Activity (SH-SY5Y [4]) | Activity (SH-SY5Y [5]) | fold change (FC) [6] | Activity (SH-SY5Y [7]) | half-life [8] | Activity (SH-SY5Y [9]) | Activity (SH-SY5Y [10]) | Activity (SH-SY5Y [11]) | Activity (SH-SY5Y [12]) | Activity (SH-SY5Y [13]) | Activity (SH-SY5Y [14]) | Activity (SH-SY5Y [15]) | Activity (Erythrocyte [16]) | Activity (Erythrocyte [17]) | Activity (Erythrocyte [18]) | Activity (SH-SY5Y [19]) | Activity (SH-SY5Y [20]) | further results |
| --- | --- | --- | --- | --- | --- | --- | --- | --- | --- | --- | --- | --- | --- | --- | --- | --- | --- | --- | --- | --- | --- |
| COc1cc(/C=C/C(=O)NCCCNC(=O)CCCCC2CCSS2)ccc1O (stereo unspecified) | Dose-dependent effect | 9.97% | Active | 1.19% | Active | 0.43% | Active | 4340 min | Active | Active | Active | Active | Active | Active | Active | 0.5% | 0.4% | Dose-dependent effect | Non-Toxic | 1.13% | Activity (Erythrocyte [21]): 6.7%; Activity (Erythrocyte [22]): Dose-dependent effect; K [23]: 0.01 h⁻¹ |
| O=C(CCCCC1CCSS1)NCCCCCOC(=O)Cc1ccc(O)c(O)c1 (stereo unspecified) | Dose-dependent effect | 9.69% | Active | 1.86% | Active | 79.35% | Active | 1.8 min | Active | Active | Active | Active | Active | Active | Active | 0.5% | 0.4% | Dose-dependent effect | Non-Toxic | 1.04% | Activity (Erythrocyte [21]): 32.3%; Activity (Erythrocyte [22]): Dose-dependent effect; K [23]: 20.56 h⁻¹ |
